Data from ChEMBL document CHEMBL1125091, “Antiulcer agents. 4-substituted 2-guanidinothiazoles: reversible, competitive, and selective inhibitors of gastric H+,K(+)-ATPase” (J Med Chem, 1990).
Each block holds one molecule with its values, some of them ahead of it. The source made the active and inactive calls. No cut-off for these calls is given here.

Key:
[1] = tested on: Potassium-transporting ATPase (Canis familiaris); assay: Percent inhibition of gastric proton-pump enzyme H+/K+ ATPase was determined at 10 uM; settings: Canis lupus familiaris, Stomach
[2] = biological target: Potassium-transporting ATPase (Canis familiaris); assay: Inhibitory activity against dog gastric proton-pump enzyme H+/K+ ATPase
[3] = tested on: Rattus norvegicus; assay: Gastric antisecretory activity against gastric secretion in the pylorus-ligated rat at a dose of 30 mg/Kg; format: functional, Stomach
In short: (§1)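 Conscious rats, pylorus ligated under ether anesthesia; drug or vehicle injected into the duodenum. Killed 2 h after surgery. Stomach contents centrifuged, then titrated to pH 7.0 for acid output (uEq/h per 100 g body weight). Inhibition calculated versus vehicle-treated rats. Means ± SE of 5-10 animals; Student's t test, p < 0.05.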

[4] = tested on: Rattus norvegicus; assay: Gastric antisecretory activity against gastric secretion in the pylorus-ligated rat at a dose of 60 mg/Kg; format: functional, Stomach
In short: as §1

[5] = tested on: Rattus norvegicus; assay: Gastric antisecretory activity against gastric secretion in the pylorus-ligated rat at a dose of 10 mg/Kg; format: functional, Stomach
In short: as §1

[6] = tested on: Rattus norvegicus; assay: Gastric antisecretory activity against gastric secretion in the pylorus-ligated rat at a dose of 26 mg/Kg; format: functional, Stomach
In short: as §1

[7] = tested on: Potassium-transporting ATPase (Canis familiaris); assay: Percent inhibition of gastric proton-pump enzyme H+/K+ ATPase was determined at 50 uM; settings: Canis lupus familiaris, Stomach
[8] = biological target: Dog Kidney Na+, K+-ATPase (Canis lupus familiaris, UniProt P50997); assay: Tested against canine renal Na+/K+ ATPase
[9] = species on record: Rattus norvegicus; assay: Antisecretory activity in a pylorus-ligated rat model
[10] = tested on: Rattus norvegicus; assay: Gastric antisecretory activity against gastric secretion in the pylorus-ligated rat at a dose of 60 mg/kg; format: functional, Stomach
In short: as §1

[11] = biological target: Potassium-transporting ATPase (Canis familiaris); assay: The compound was tested in vitro for inhibition of gastric proton-pump enzyme H+/K+ ATPase
[12] = tested on: Rattus norvegicus; assay: Gastric antisecretory activity against gastric secretion in the pylorus-ligated rat at a dose of 33 mg/Kg; format: functional, Stomach
In short: as §1

[13] = biological target: Potassium-transporting ATPase (Canis familiaris); assay: Inhibitory activity of gastric proton-pump enzyme H+/K+ ATPase was determined at 50 uM
[14] = tested on: Canis familiaris; assay: Antisecretory activity in Heidenhain pouch dog model at 2 mg/kg, iv; format: functional, organism-based; parameters: dose 2 mg/kg; settings: Canis lupus familiaris
In short: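 Heidenhain pouch dogs on pentagastrin infusion; drug or vehicle given iv at 2 mg/kg, 90 min after the infusion started. Gastric juice collected at 30-min intervals, ten collections per dog. Acid titrated to pH 7.4 with 0.1 N NaOH. Effect = lowest acid output after drug versus mean output immediately before drug.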

SMILES: Br.COc1ccc(-c2csc(N=C(N)N)n2)cc1
Activity [3]: 26%
Activity [4]: 87%
Activity [5]: 27%

SMILES: Cc1cc(-c2csc(N=C(N)N)n2)c[nH]1
Activity [6]: 50%
inhibition [7]: 70%
IC50 [8]: > 100 µM
IC50 [2]: 25 µM

SMILES: CN/C(=N\CCSCc1nc[nH]c1C)NC#N [CIMETIDINE]
ED50 [9]: 11 mg/kg

SMILES: Cc1cc(-c2nc(N=C(N)N)sc2C)c[nH]1
Activity [10]: 36%
IC50 [11]: 1 µM
inhibition [7]: 100%
IC50 [2]: 1.2 µM

SMILES: Cl.N=C(N)Nc1nc(-c2c[nH]c3ccc(Br)cc23)cs1
inhibition [1]: 90%
IC50 [2]: 0.96 µM
Activity [4]: -43%

Further lines, with some results ahead:

inhibition [1]: 55%
IC50 [2]: 7.6 µM
SMILES: Cc1cccc2c(-c3csc(N=C(N)N)n3)c[nH]c12

inhibition [7]: 76%
IC50 [2]: 45 µM
SMILES: Cc1ccc(-c2csc(N=C(N)N)n2)[nH]1.O=C(O)/C=C\C(=O)O
Activity [12]: 50%

IC50 [13]: 6.2 µM
SMILES: Cc1[nH]c2ccccc2c1-c1nc(N=C(N)N)sc1C.Cl
Activity [4]: 78%
Activity [14]: inactive
Activity [5]: 51%
